An excerpt weighted towards active compounds, which were near 3.9% of everything screened.
Pf gametocyte – kills late stage P. falciparum gametocytes; P. falciparum stage V gametocytes, ATP luminescence, 24 h; inhibition, % at 10.9 µM; 150,000 compounds, 0.065% hits; AID 743093;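 active = inhibition above the mean plus 3 SD of compounds within the control limits, set per campaign, cut at about 38% in these data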;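 also: 0% = DMSO wells and 100% = medium only without gametocytes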
STAT1 blocker – inhibitors of IFN-gamma induced STAT1 signaling; 200,000 compounds, 0.35% hits; inhibition, % at 5.5 µM; NIH 3T3 STAT1-luciferase reporter, luminescence; AID 920;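 active = inhibition above a set limit, the mean inhibition across all tested compounds plus 3 SD, cut at about 34% in these data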;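 also: 0% = IFN-gamma with DMSO and 100% = IFN-gamma with 300 µM nifuroxazide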
STAT3 activator – activators of IL-6 induced STAT3 signaling; U3A cells, IL-6 STAT3-luciferase reporter, luminescence; 100% = signal with IL-6 EC80 alone; activation (% of control), % at 5.6 µM; 190,000 compounds, 0.91% hits;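 active = activation above the screen-wide mean of compound activation plus 3 SD, cut at about 130% in these data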;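 also: 0% = background luminescence of wells with medium and substrate only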
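Detection: reporter luminescence signal / Assay system: STAT1-lacking human U3A cells, STAT3 luciferase reporter / Incubation: compound pre-incubation 1 h before IL-6, then 6 h stimulation at 37 °C / Control set: IL-6-only high control / Read-out: % activation relative to IL-6 control / Probe or stimulus: Interleukin-6, 33 ng/mL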
NF-kB expr up – raises NF-kB expression in human neuronal cells; NF-kB reporter expression; stronger effect = higher value; fold change at 12.5 µM; 190,000 compounds, 1.6% hits; AID 1239; in the data active = fold change above about 3.3
STAT1 act – STAT1 signaling activation; NIH 3T3 STAT1-luciferase reporter, IFN-gamma, luminescence; 100% = IFN-gamma alone, no compound; activation (% of control), % at 5.5 µM; 200,000 compounds, 2.6% hits;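 active = activation above the screen-wide mean activation plus 3 SD, cut at about 130% in these data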;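 also: raw ratio to IFN-gamma control signal so 100% means no change and 0% no light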
APP 5'UTR act – APP 5'UTR luciferase reporter activation; SH-SY5Y APP 5'UTR luciferase reporter, luminescence; zero percent = DMSO vehicle wells; AID 1276; 190,000 compounds, 1% hits; activation, % at 2 µM;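 active = activation above a set limit, based on mean plus 3 SD of controls, cut at about 140% in these data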
* = called active by the depositor.

`Cc1ccc(/C=C/C(=O)c2ccc(O)cc2)cc1` gave Pf gametocyte -18.
For Cn1cccc1CC(=O)N/N=C/c1ccc(Cl)c([N+](=O)[O-])c1 the results were Pf gametocyte -6.
CCn1cnc2cc(NC(=O)c3cccs3)ccc21 was read as Pf gametocyte -33, STAT1 blocker -41, STAT3 activator 92, NF-kB expr up 2.5, STAT1 act 135* and APP 5'UTR act 76.
O=c1[nH]c(S)nc2sc3c(c12)CCCC3 was read as STAT1 blocker -7, STAT3 activator 99, NF-kB expr up 0.99, STAT1 act 106 and APP 5'UTR act -6.
Screening CCc1ccc(-c2ccc(SCC(=O)Nc3nnc(C)s3)nn2)cc1 returned STAT1 blocker -22, STAT3 activator 85, NF-kB expr up 3, STAT1 act 119 and APP 5'UTR act 85.
`O=C(Nc1nc2ccccc2[nH]1)c1ccccc1[N+](=O)[O-]` gave Pf gametocyte -14, STAT1 blocker -41, STAT3 activator 106, NF-kB expr up 2.2, STAT1 act 136* and APP 5'UTR act 17.
`N#Cc1c(/N=C/c2cccs2)sc2c1CCCCC2` gave Pf gametocyte -21, STAT1 blocker -21, STAT3 activator 45, NF-kB expr up 1.1, STAT1 act 120 and APP 5'UTR act 148*.
Screening O=C(CSc1cn(Cc2ccccc2)c2ccccc12)Nc1nccs1 returned STAT1 blocker -51, STAT3 activator 119, NF-kB expr up 2.7, STAT1 act 146* and APP 5'UTR act 68.
COc1ccccc1NC(=O)C1CC(C(C)C)OC1=O (stereo not given) was read as Pf gametocyte 11.
Screening CCCNC(=O)c1ccc(-c2nc3ccccc3s2)s1 returned STAT1 blocker 13, STAT3 activator 39, NF-kB expr up 4.6*, STAT1 act 88 and APP 5'UTR act 155*.
For COc1ccc(CN2CC[C@@H](N3CCOCC3)[C@H](O)C2)cc1F the results were Pf gametocyte -3.
CCC(=O)Nc1c(C(=O)Nc2ccc3c(c2)OCCO3)oc2ccccc12 was read as Pf gametocyte 2, STAT1 blocker -51, STAT3 activator 77, NF-kB expr up 1.9, STAT1 act 144* and APP 5'UTR act 123.
N=C1C(c2nc3ccccc3s2)=C(O)CN1C1CCC(O)CC1 (stereo not given) was read as Pf gametocyte -9.
Screening CC(=O)Nc1ccc(S(=O)(=O)NCC2CCC(C(=O)NC(C)c3ccc4c(c3)OCCO4)CC2)cc1 (stereo not given) returned STAT1 blocker -2, STAT3 activator 101, NF-kB expr up 0.86, STAT1 act 98 and APP 5'UTR act -2.
For Cc1c(C(=O)N2CCOCC2)sc2nc(-c3ccccc3)cn12 the results were Pf gametocyte -20, STAT1 blocker -37, STAT3 activator 98, NF-kB expr up 2, STAT1 act 134* and APP 5'UTR act 61.
For Clc1c(CSc2nc3ccccc3o2)nc2ccccn12 the results were Pf gametocyte 23, STAT1 blocker -40, STAT3 activator 64, NF-kB expr up 5.5*, STAT1 act 137* and APP 5'UTR act 172*.
`C/C(=C\C(=O)c1ccccc1)Nc1ccc(O)cc1` gave Pf gametocyte 21, STAT1 blocker -44, STAT3 activator 95, NF-kB expr up 4.5*, STAT1 act 140* and APP 5'UTR act 3.
c1cn2cc(-c3ccc4c(c3)OCO4)nc2s1 was read as Pf gametocyte -14, STAT1 blocker -45, STAT3 activator 85, NF-kB expr up 6.1*, STAT1 act 141* and APP 5'UTR act 149*.
For CN(C)c1ccc(/C=C2\SC(=O)N(CC(O)Cn3c4ccccc4c4ccccc43)C2=O)cc1 (stereo not given) the results were Pf gametocyte 9, STAT1 blocker -4, STAT3 activator 106, NF-kB expr up 0.96 and STAT1 act 103.
For CSc1ccc(/C=C/C(=O)c2ccc(O)cc2)cc1 the results were Pf gametocyte 17, STAT1 blocker -9, STAT3 activator 105, NF-kB expr up 3.4*, STAT1 act 108 and APP 5'UTR act 73.
Screening Fc1cccc(/C=N/Nc2ncnc3nc[nH]c23)c1 returned STAT1 blocker -42, STAT3 activator 79, NF-kB expr up 2.1, STAT1 act 138* and APP 5'UTR act 17.
Screening Brc1ccc(-c2nc3ccccc3s2)s1 returned STAT1 blocker -41, STAT3 activator 105, NF-kB expr up 6.8*, STAT1 act 137* and APP 5'UTR act 115.
For CCc1ccc(C(=O)/C=C/c2cnn(C)c2C)s1 the results were Pf gametocyte -2, STAT1 blocker -32, STAT3 activator 102, NF-kB expr up 11*, STAT1 act 129* and APP 5'UTR act 174*.
COc1cc(/C=N/Nc2nnc3c(n2)[nH]c2ccccc23)ccc1O was read as Pf gametocyte -5, STAT1 blocker -36, STAT3 activator 98, NF-kB expr up 1.2, STAT1 act 133* and APP 5'UTR act 10.
CC(C)CC(=O)NC(=S)Nc1nc(-c2ccc(Cl)cc2)cs1 was read as Pf gametocyte -22, STAT1 blocker 7, STAT3 activator 96, NF-kB expr up 1.1, STAT1 act 93 and APP 5'UTR act 6.
`NS(=O)(=O)c1ccc(NC(=O)c2c(F)cccc2Cl)cc1` gave Pf gametocyte 8.
Screening COc1ccc(-c2cn(CCC(=O)NCc3ccc(C)cc3)c(CCN)n2)cc1 returned Pf gametocyte 3.
O=C(Nc1ccc2c(c1)OCCO2)c1oc2ccccc2c1NC(=O)C1CC1 was read as Pf gametocyte -7, STAT1 blocker -11, STAT3 activator 88, NF-kB expr up 1.2, STAT1 act 111 and APP 5'UTR act -6.
Cc1cc(C)c2cc3c(N)c(C(=O)N4CCOCC4)sc3nc2c1 was read as Pf gametocyte 7, STAT1 blocker -51, STAT3 activator 102, NF-kB expr up 0.93, STAT1 act 144* and APP 5'UTR act 86.
Oc1cncc(Cc2ccccc2)c1 was read as Pf gametocyte 9.
`COc1ccc(NC(=O)c2ccccc2F)cc1Cl` gave STAT1 blocker -21, STAT3 activator 94, NF-kB expr up 4.3*, STAT1 act 119 and APP 5'UTR act 120.
